In the library only some 1.7% were active in any assay of this set; here they are far more common.
Vif imaging: HIV Vif self-association inhibitors, primary screen, imaging, HEK293T, single point; actives 0.35% (n = 340,000); HEK293T cells, Vif self-association by quenched fluorescence, 24 h; AID 602346, 2012; inhibition, % at 7.49 µM; in the data active = inhibition above about 50%, passing the limit was not always enough; inconclusive = no clear call, values can overlap the other calls; inactive = below about 31%
SR-BI HDL uptake: inhibitors of SR-BI mediated HDL lipid uptake, primary screen, ldlA[mSR-BI] cells, fluorescence, single point; actives 0.96% (n = 320,000); inhibition, % at 12.5 µM; ldlA[mSR-BI] CHO cells, DiI-HDL uptake fluorescence, 3 h; Scavenger receptor class B member 1 (Mus musculus), Q61009;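 active = mean replicate inhibition of at least 70% and a set share of replicates each scoring 70 or more; inconclusive = meets just one of the two criteria; inactive = fails both criteria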;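 also: 0% = median of neutral control wells and 100% = median of positive control wells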
NTR1 agonist: agonists of human NTR1, primary screen, imaging, U2OS cells, beta-arrestin-GFP, high content | activation, % at 20 µM | Neurotensin receptor type 1 (Homo sapiens), P30989 | AID 493036, 2011 | actives 0.17% (n = 330,000) | NTR1-U2OS beta-arrestin-GFP spot imaging, agonist mode;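 active = activation at or above 40% of the spot to cytoplasm intensity ratio, with at least 20 cells analyzed; inconclusive = wells under 20 cells, flagged as cytotoxic or low count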;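 also: 0% = DMSO without peptide and 100% = 100 nM NTR1 peptide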
Target sequence (P30989 whole entry, looked up): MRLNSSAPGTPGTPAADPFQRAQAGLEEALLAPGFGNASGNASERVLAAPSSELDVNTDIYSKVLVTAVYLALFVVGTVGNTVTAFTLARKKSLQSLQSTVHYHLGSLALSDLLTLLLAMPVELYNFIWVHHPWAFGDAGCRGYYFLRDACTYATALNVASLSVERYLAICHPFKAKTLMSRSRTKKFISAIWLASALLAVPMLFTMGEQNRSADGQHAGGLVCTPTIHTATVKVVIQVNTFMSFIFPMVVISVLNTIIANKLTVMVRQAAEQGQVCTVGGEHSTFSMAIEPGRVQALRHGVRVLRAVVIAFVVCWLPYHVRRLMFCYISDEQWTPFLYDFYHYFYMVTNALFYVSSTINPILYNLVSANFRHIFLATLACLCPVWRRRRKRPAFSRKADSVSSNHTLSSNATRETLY
SR-BI DiI-HDL act: activators of SR-BI mediated DiI-HDL uptake, primary screen, ldlA[mSR-BI] CHO cells, DiI fluorescence. 3 h; 100 = double the neutral-control signal. actives 0.096% (n = 320,000). activation, % at 12.5 µM. AID 504775, 2011;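 active = mean replicate activation of at least 60% and every replicate at or above 60%; inconclusive = mean or all-replicate condition met, but not both; inactive = mean below 60% and not all replicates reaching 60%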;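 also: 0% = median plate neutral-control signal and 100% = twice that signal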
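Test system: SR-BI-overexpressing, LDLR-lacking CHO cells. Measured by: DiI fluorescence, bottom read. Medium: Ham's F12 with 0.5% BSA, HEPES 25 mM, pH 7.4. Timing: 3 h uptake period with compound, 37 °C.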
V-ATPase pHluor: regulators of yeast V-ATPase proton pumping, primary screen, pHLuorin cytosolic pH fluorescence; response, % at 10 µM; actives 0.37% (n = 350,000); S. cerevisiae; in the data active = response mostly above about 7.3%, no sharp cut-off; inactive = mostly below about 5.4%; also: actives read high
CaV13 FRET inh: Disruptors of the CACNA1D IQ motif to Ca2+-dependent inactivation inhibitor domain association, primary screening, Förster resonance energy transfer in intact living …; inhibition, % at 12.3 µM; AID 743397; actives 0.098% (n = 340,000); HEK cells, CFP/YFP FRET ICDI-IQ, plate reader, 10 min; percent FRET-ratio fall versus neutral wells;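 active = mean replicate inhibition of at least 30% and at least 1% of replicates passing that level; inconclusive = only one of the two criteria is met; inactive = neither criterion is met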;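 also: 0% = median of the neutral control wells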
DiI quench: counter-screen for SR-BI lipid transfer inhibitors: DiI fluorescence quenchers. shares compounds with SR-BI HDL uptake. cell-free DiI-HDL fluorescence quenching, 30 min. AC50, µM (highest dose often 35 µM), without a hit: at the top dose activity change, negative = quenching. actives 20% (n = 470);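 active = quenching, a falling signal, with AC50 below a set limit tied to the top valid dose, actives reach about 32 µM in these data; inconclusive = no clear call, values can overlap the other calls; inactive = rising signal, and the rest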
Starred values were filed as active, the others as inactive; i = inactive; u = inconclusive; x = no result shown.

SMILES	Vif imaging	SR-BI HDL uptake	NTR1 agonist	SR-BI DiI-HDL act	V-ATPase pHluor	CaV13 FRET inh	DiI quench
COc1ccc([C@H]2CC(=O)C[C@@H](CCn3cc(CCc4ccccc4)nn3)O2)cc1	x	x	x	x	x	-7.9	x
NC(=O)c1nsc(C(=O)N(c2ccccc2F)C(C(=O)NCc2ccc(F)cc2)c2ccc(O)cc2)c1N (stereo not given)	-4.3	7.4	6.5	-7.4	0.4	-6.8	x
CCC(=O)c1ccc(OC)c(OC)c1OCc1ccccc1	3.3	24.6	x	-24.6	-1.1	-7.2	x
CC(C)c1cc(CNC(=O)C2CCC(=O)N(CCc3ccc(Cl)cc3)C2)on1 (stereo not given)	5.2	78.4*	-0.9	-78.4	-2.2	-7.6	-1.2%
COc1cc2c(cc1NC(=O)C(c1ccccc1)c1ccccc1)CCCC2	x	47.3	8.1	-47.3	2.0	-2.1	x
O=C(NC(=S)Nc1ccccc1Br)c1ccco1	-6.5	-16.0	0.1	16.0	-0.1	-2.1	x
NC(=O)c1ncn([C@@H]2O[C@H](C(=O)N[C@H](Cc3c[nH]c4ccccc34)C(=O)N3CCN(CC(=O)N4CCCC4)CC3)[C@@H](O)[C@H]2O)n1	x	x	x	x	x	-2.9	x
COC(=O)[C@]12C[C@H](CC(=O)NCCC(C)C)C(=O)N(Cc3ccc4c(c3)OCO4)C1=C[C@H](C(C)(C)C)O[C@@H]2C	x	x	x	x	x	-4.6	x
COc1cc(C2CC(=O)c3c([nH]c(C(=O)OCCOC(C)C)c3C)C2)cc(OC)c1OC (stereo not given)	-7.3	81.7*	1.7	-81.7	-1.4	-10.4	-1.6%
Cc1ccc(S(=O)(=O)NCc2ccc(C(=O)NCCc3ccc(S(N)(=O)=O)cc3)cc2)cc1	-6.6	92.3*	0.5	-92.3	5.3	-6.3	4.8%
Cc1cccc(N2CCN(C(=O)CN3C(=O)NC4(CCCCCC4)C3=O)CC2)c1C	-0.8	73.4*	0.3	-73.4	1.3	-6.0	-2.9%
CC(=O)Oc1ccc(C(=O)Nc2cc(NC(=O)c3ccc(OC(C)=O)cc3)cc(C(=O)NC(C)(C)C)c2)cc1	4.0	22.1	21.4	-22.1	1.6	-14.3	6.3%
C/C(=N/NS(=O)(=O)c1ccc(Br)cc1)c1cccc(NC(=O)C2CC2)c1	-1.9	x	x	x	1.4	-10.7	x
Cc1cc(C)nc(Nc2n[nH]c(-c3ccc(C(C)(C)C)cc3)n2)n1	-28.0	108.1*	5.2	-108.1	-1.6	14.5	10.7µM*
CCCn1c(=O)[nH]c(=O)c2c1nc(-c1ccc(OC(F)(F)C(F)C(F)(F)F)cc1)n2CCOC (stereo not given)	-1.0	75.1*	7.5	-75.1	x	-4.9	-1.3%
Nc1c(-c2cccs2)cnn1-c1nc(-c2ccc(F)cc2)cs1	0.4	74.1*	3.4	-74.1	-4.2	-4.9	-6.6%
O=C(NCCn1cc(SCc2ccc(F)cc2)c2ccccc21)c1c(F)cccc1F	-4.5	56.2	4.0	-56.2	-2.6	-3.3	x
CC(C)/C(=N\NS(=O)(=O)c1ccc(Br)cc1)c1cccs1	5.1	9.2	0.6	-9.2	1.7	-0.5	x
C[C@H]1CN([C@@H](C)CO)C(=O)CCCn2cc(nn2)CO[C@@H]1CN(C)S(=O)(=O)c1cn(C)cn1	x	x	x	x	x	-5.5	x
COc1ccc(OC)c(CCNC(=O)c2ccc3c(c2)N(Cc2ccc(F)cc2)CCS3)c1	-12.6	81.8*	1.1	-81.8	-1.5	x	-11.7%
COc1ccc(-c2ccc3c(c2)S(=O)(=O)c2cccc(C(=O)N4CCN(c5c(Cl)cncc5Cl)CC4)c2C3=O)cc1OC	0.4	64.4	-0.2	-64.4	4.6	-7.2	x
CCOC(=O)Nc1nc(-c2ccccc2)c(C(=O)c2ccccc2)s1	-5.2	74.9*	6.8	-74.9	5.8	-4.7	-1.8%
COCc1[nH]nc2c1C(c1ccccc1)NC2=O (stereo not given)	x	x	x	x	x	-5.7	x
OCCC1CN(C2CCN(c3ccccc3)CC2)CCN1Cc1ccc(F)c(F)c1 (stereo not given)	7.7	x	-0.9	x	-2.6	-6.6	x
Cc1ccc(C)c(OCc2ccc(C(=O)NN)o2)c1	8.9	2.7	0.3	-2.7	-0.5	-4.7	x
SMILES	Vif imaging	SR-BI HDL uptake	NTR1 agonist	SR-BI DiI-HDL act	V-ATPase pHluor	CaV13 FRET inh	DiI quench
CCN1CCc2c(OCC(=O)N3CCC(C)CC3)cccc2C1=O	-6.2	1.9	0.5	-1.9	-2.5	-6.9	x
O=C1Nc2ccc([N+](=O)[O-])cc2OC1CCN1CCN(Cc2ccc3c(c2)OCO3)CC1 (stereo not given)	-5.1	43.9	1.0	-43.8	-3.5	-11.5	x
Cc1ccc(-c2cc(C(=O)Nc3sc4c(c3C(=O)NCc3ccco3)CCC4)[nH]n2)c(O)c1	0.1	82.6*	0.8	-82.6	0.4	6.0	i
CC(NC(=O)c1cc(F)c(F)cc1Cl)C1CC2CCC1C2 (stereo not given)	-2.6	10.5	-0.3	-10.5	-2.1	-1.7	x
COc1ccc(C2=Nc3ccccc3N(C(=O)c3ccc(C(F)(F)F)cc3)C2C(=O)NCc2ccccc2)cc1 (stereo not given)	x	x	x	x	x	-3.5	x
O=C(COc1ccc(Cl)cc1)OCC(=O)N1CCOCC1	3.5	-13.8	0.5	13.8	2.4	-2.4	x
COc1cccc(-c2csc(N3CCN(C(=S)Nc4cccc(Cl)c4)CC3)n2)c1	23.4	78.8*	-0.7	-78.8	3.3	-7.3	-5.8%
COc1ccc(S(=O)(=O)N2CCC(C(=O)NC3CCCC3)CC2)cc1OC	1.2	6.1	0.2	-6.1	0.3	-1.4	x
Cc1ccc(S(=O)(=O)/N=C(\c2ccccc2)N(C)S(=O)(=O)c2ccccc2)cc1	5.9	-5.2	2.5	5.2	4.0	-5.0	x
COc1ccc(CCN2CC(C(=O)NCc3cc(C(C)C)no3)CCC2=O)cc1 (stereo not given)	-2.7	-12.1	0.9	12.1	0.7	-7.2	-2.0%
Cc1cc(C)cc(C(=O)N(CCc2ccccc2)C2CC3CCC(C2)N3C)c1 (stereo not given)	-3.8	-11.7	2.1	11.7	0.9	-18.3	x
COCCCNc1nc2c(-c3ccc(C)cc3)nnn2c2ccccc12	1.7	52.5	3.6	-52.5	-15.3	-4.9	x
O=C(NNC(=S)NC1CCCCC1)c1cccs1	0.1	-5.5	0.1	5.5	1.9	-3.6	x
CCOc1c2ccc(C(=O)NC3CCCc4ccccc43)cc2nn1C (stereo not given)	x	17.5	-6.6	-17.5	-1.6	-9.9	x
